Measured values as given in ChEMBL document CHEMBL1146783, “Conformationally restricted analogs of deoxynegamycin” (Bioorg Med Chem Lett, 2004).
In brackets after ≈: the same amount, converted by molar mass.

Columns and labels:
Assay type in all cases: functional
Escherichia coli [1] = test: Minimum inhibitory concentration (MIC) against Escherichia coli ATCC 25922; Inactive
In short: (§1)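 Broth microdilution in Mueller–Hinton broth supplemented with 50% human serum; inoculum 5 × 10⁵ cfu/mL.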

Escherichia coli [2] = test: Minimum inhibitory concentration (MIC) against Escherichia coli MG1655; Inactive; in short: as §1
Enterobacter cloacae [3] = test: Minimum inhibitory concentration (MIC) against Enterobacter cloacae ATCC 35030; Inactive; in short: as §1
Pseudomonas aeruginosa [4] = test: Minimum inhibitory concentration (MIC) against Pseudomonas aeruginosa PA01; Inactive; in short: as §1
Streptococcus pneumoniae [5] = test: Minimum inhibitory concentration (MIC) against Streptococcus pneumoniae 1005; Inactive; in short: as §1
Staphylococcus aureus [6] = test: Minimum inhibitory concentration (MIC) against Staphylococcus aureus […]; Inactive; in short: as §1
Escherichia coli [7] = test: Minimum inhibitory concentration (MIC) against Escherichia coli MG1655 tolC; Inactive; in short: as §1
Klebsiella pneumoniae [8] = test: Minimum inhibitory concentration (MIC) against Klebsiella pneumoniae ATCC 13882; Inactive; in short: as §1
Escherichia coli [9] = test: Minimum inhibitory concentration (MIC) against Escherichia coli ATCC 25922; settings: Escherichia coli, ATCC 25922; read-out: MIC; in short: as §1
Escherichia coli [10] = test: Minimum inhibitory concentration (MIC) against Escherichia coli MG1655; settings: Escherichia coli; read-out: MIC; in short: as §1
Escherichia coli [11] = test: Minimum inhibitory concentration (MIC) against Escherichia coli MG1655 tolC; settings: Escherichia coli, MG1655; read-out: MIC; in short: as §1
Enterobacter cloacae [12] = test: Minimum inhibitory concentration (MIC) against Enterobacter cloacae ATCC 35030; settings: Enterobacter cloacae, ATCC 35030; read-out: MIC; in short: as §1
Klebsiella pneumoniae [13] = test: Minimum inhibitory concentration (MIC) against Klebsiella pneumoniae ATCC 13882; settings: Klebsiella pneumoniae, ATCC 13882; read-out: MIC; in short: as §1
Pseudomonas aeruginosa [14] = test: Minimum inhibitory concentration (MIC) against Pseudomonas aeruginosa PA01; settings: Pseudomonas aeruginosa; read-out: MIC; in short: as §1
Streptococcus pneumoniae [15] = test: Minimum inhibitory concentration (MIC) against Streptococcus pneumoniae 1005; in short: as §1
Staphylococcus aureus [16] = test: Minimum inhibitory concentration (MIC) against Staphylococcus aureus ATCC 25293; settings: Staphylococcus aureus, ATCC 25293; read-out: MIC; in short: as §1
Mus musculus = species on record: Mus musculus; test: Compound was evaluated for its efficacy in an Escherichia coli murine septicemia model
In short: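 Mice infected intraperitoneally with about 1 × 10⁵ cfu of E. coli ATCC25922; compound given intravenously at 1 and 5 h post-infection.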

CN(CC(=O)O)NC(=O)C[C@H](N)Cc1csc(N)n1
MIC (Escherichia coli [1]): > 256 µg/mL
MIC (Escherichia coli [2]): > 256 µg/mL
MIC (Enterobacter cloacae [3]): > 256 µg/mL
MIC (Pseudomonas aeruginosa [4]): > 256 µg/mL
MIC (Streptococcus pneumoniae [5]): > 256 µg/mL
MIC (Staphylococcus aureus [6]): > 256 µg/mL
MIC (Escherichia coli [7]): > 256 µg/mL
MIC (Klebsiella pneumoniae [8]): > 256 µg/mL

CN(CC(=O)O)NC(=O)C[C@H](N)C1CCCNC1 (stereo partly specified)
MIC (Escherichia coli [9]): > 128 µg/mL
MIC (Escherichia coli [10]): > 128 µg/mL
MIC (Escherichia coli [11]): > 128 µg/mL
MIC (Enterobacter cloacae [12]): > 128 µg/mL
MIC (Klebsiella pneumoniae [13]): > 128 µg/mL
MIC (Pseudomonas aeruginosa [14]): > 128 µg/mL
MIC (Streptococcus pneumoniae [15]): > 128 µg/mL
MIC (Staphylococcus aureus [16]): > 128 µg/mL

CN(CC(=O)O)NC(=O)C[C@H](N)/C=C(/F)CN
MIC (Escherichia coli [9]): > 256 µg/mL
MIC (Escherichia coli [10]): > 256 µg/mL
MIC (Escherichia coli [11]): > 256 µg/mL
MIC (Enterobacter cloacae [12]): > 256 µg/mL
MIC (Klebsiella pneumoniae [13]): > 256 µg/mL
MIC (Pseudomonas aeruginosa [14]): > 256 µg/mL
MIC (Streptococcus pneumoniae [15]): 256 µg/mL (≈ 1030 µM)
MIC (Staphylococcus aureus [16]): > 256 µg/mL

CN(CC(=O)O)NC(=O)C[C@H](N)c1csc(N)n1
MIC (Escherichia coli [1]): > 256 µg/mL
MIC (Escherichia coli [2]): > 256 µg/mL
MIC (Enterobacter cloacae [3]): > 256 µg/mL
MIC (Pseudomonas aeruginosa [4]): > 256 µg/mL
MIC (Streptococcus pneumoniae [5]): > 256 µg/mL
MIC (Staphylococcus aureus [6]): > 256 µg/mL
MIC (Escherichia coli [7]): > 256 µg/mL
MIC (Klebsiella pneumoniae [8]): > 256 µg/mL

CN(CC(=O)O)NC(=O)C[C@H](N)CCCN
MIC (Escherichia coli [9]): 16 µg/mL (≈ 68.9 µM)
MIC (Escherichia coli [10]): 8 µg/mL (≈ 34.4 µM)
MIC (Escherichia coli [11]): 4 µg/mL (≈ 17.2 µM)
MIC (Enterobacter cloacae [12]): 4 µg/mL (≈ 17.2 µM)
MIC (Klebsiella pneumoniae [13]): 8 µg/mL (≈ 34.4 µM)
ED50 (Mus musculus): 4.8 mg/kg
MIC (Pseudomonas aeruginosa [14]): 64 µg/mL (≈ 276 µM)
MIC (Streptococcus pneumoniae [15]): 64 µg/mL (≈ 276 µM)
MIC (Staphylococcus aureus [16]): 64 µg/mL (≈ 276 µM)

CN(CC(=O)O)NC(=O)CC(N)C1CCC(N)CC1 (stereo unspecified)
MIC (Escherichia coli [9]): 128 µg/mL (≈ 470 µM)
MIC (Escherichia coli [10]): 64 µg/mL (≈ 235 µM)
MIC (Escherichia coli [11]): 32 µg/mL (≈ 117 µM)
MIC (Enterobacter cloacae [12]): 128 µg/mL (≈ 470 µM)
MIC (Klebsiella pneumoniae [13]): 32 µg/mL (≈ 117 µM)
MIC (Pseudomonas aeruginosa [14]): 256 µg/mL (≈ 940 µM)
MIC (Streptococcus pneumoniae [15]): 128 µg/mL (≈ 470 µM)
MIC (Staphylococcus aureus [16]): 128 µg/mL (≈ 470 µM)

CN(CC(=O)O)NC(=O)C[C@H](N)/C=C(\F)CN
MIC (Escherichia coli [9]): > 256 µg/mL
MIC (Escherichia coli [10]): > 256 µg/mL
MIC (Escherichia coli [11]): > 256 µg/mL
MIC (Enterobacter cloacae [12]): > 256 µg/mL
MIC (Klebsiella pneumoniae [13]): > 256 µg/mL
MIC (Pseudomonas aeruginosa [14]): > 256 µg/mL
MIC (Streptococcus pneumoniae [15]): 256 µg/mL (≈ 1030 µM)
MIC (Staphylococcus aureus [16]): > 256 µg/mL

CN(CC(=O)O)NC(=O)CC1(N)CCC(N)CC1 (stereo unspecified)
MIC (Escherichia coli [1]): > 256 µg/mL
MIC (Escherichia coli [2]): > 256 µg/mL
MIC (Enterobacter cloacae [3]): > 256 µg/mL
MIC (Pseudomonas aeruginosa [4]): > 256 µg/mL
MIC (Streptococcus pneumoniae [5]): > 256 µg/mL
MIC (Staphylococcus aureus [6]): > 256 µg/mL
MIC (Escherichia coli [7]): > 256 µg/mL
MIC (Klebsiella pneumoniae [8]): > 256 µg/mL

CN(CC(=O)O)NC(=O)CC(N)C1CCCC(N)C1 (stereo unspecified)
MIC (Escherichia coli [9]): 256 µg/mL (≈ 940 µM)
MIC (Escherichia coli [10]): 128 µg/mL (≈ 470 µM)
MIC (Escherichia coli [11]): 64 µg/mL (≈ 235 µM)
MIC (Enterobacter cloacae [12]): 256 µg/mL (≈ 940 µM)
MIC (Klebsiella pneumoniae [13]): 64 µg/mL (≈ 235 µM)
MIC (Pseudomonas aeruginosa [14]): > 256 µg/mL
MIC (Streptococcus pneumoniae [15]): 128 µg/mL (≈ 470 µM)
MIC (Staphylococcus aureus [16]): 256 µg/mL (≈ 940 µM)

CN(CC(=O)O)NC(=O)C[C@H](N)Cc1csc(CCNC(=O)OC(C)(C)C)n1
MIC (Escherichia coli [1]): > 256 µg/mL
MIC (Escherichia coli [2]): > 256 µg/mL
MIC (Enterobacter cloacae [3]): > 256 µg/mL
MIC (Pseudomonas aeruginosa [4]): > 256 µg/mL
MIC (Streptococcus pneumoniae [5]): > 256 µg/mL
MIC (Staphylococcus aureus [6]): > 256 µg/mL
MIC (Escherichia coli [7]): > 256 µg/mL
MIC (Klebsiella pneumoniae [8]): > 256 µg/mL
